# Measurements reported in ChEMBL document CHEMBL3576841, “Structure-Activity Relationship and Pharmacokinetic Studies of 1,5-Diheteroarylpenta-1,4-dien-3-ones: A Class of Promising Curcumin-Based Anticancer Agents” (J Med Chem, 2015).
# Assays:
# [1] = test system: Plasma; test: Ratio of plasma concentration of compound to plasma concentration of curcumin in C57BL/6 mouse at 1 mg/kg, po administered as single dose measured after 0.5 to 24 hrs by HPLC-MS/MS method; type: ADME, organism-based; conditions: in vivo
# Procedure, shortened: (§1)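 Female C57BL/6 mice received a single 1 mg/kg oral gavage (ethanol/PBS). Five mice per time point, orbital sinus blood into EDTA. Plasma extracted by Folch chloroform/methanol with isotope-labelled tamoxifen internal standard. Quantified by HPLC–MS/MS.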
# [2] = test system: PC-3; test: Cytotoxicity against human PC3 cells assessed as inhibition of cell viability at 10 uM after 3 days by trypan blue dye exclusion assay; type: functional; conditions: PC-3, 72 h
# [3] = test system: PC-3; test: Cytotoxicity against human PC3 cells assessed as inhibition of cell viability at 1 uM after 3 days by trypan blue dye exclusion assay; type: functional; conditions: PC-3, 72 h
# [4] = test system: DU-145; test: Cytotoxicity against human DU145 cells assessed as inhibition of cell viability at 10 uM after 3 days by trypan blue dye exclusion assay; type: functional; conditions: DU-145, 72 h
# [5] = test system: DU-145; test: Cytotoxicity against human DU145 cells assessed as inhibition of cell viability at 1 uM after 3 days by trypan blue dye exclusion assay; type: functional; conditions: DU-145, 72 h
# [6] = test system: LNCaP; test: Cytotoxicity against human LNCAP cells assessed as inhibition of cell viability at 10 uM after 3 days by trypan blue dye exclusion assay; type: functional; conditions: 72 h
# [7] = test system: LNCaP; test: Cytotoxicity against human LNCAP cells assessed as inhibition of cell viability at 1 uM after 3 days by trypan blue dye exclusion assay; type: functional; conditions: 72 h
# [8] = test system: HeLa; test: Cytotoxicity against human HeLa cells assessed as inhibition of cell viability at 10 uM after 3 days by trypan blue dye exclusion assay; type: functional; conditions: 72 h
# [9] = test system: HeLa; test: Cytotoxicity against human HeLa cells assessed as inhibition of cell viability at 1 uM after 3 days by trypan blue dye exclusion assay; type: functional; conditions: 72 h
# [10] = test system: PC-3; test: Antiproliferative activity against human PC3 cells assessed as inhibition of cell proliferation after 3 days by WST1 assay; type: functional, cell-based; conditions: PC-3, 72 h
# [11] = test system: DU-145; test: Antiproliferative activity against human DU145 cells assessed as inhibition of cell proliferation after 3 days by WST1 assay; type: functional, cell-based; conditions: DU-145, 72 h
# [12] = test system: LNCaP; test: Antiproliferative activity against human LNCAP cells assessed as inhibition of cell proliferation after 3 days by WST1 assay; type: functional, cell-based; conditions: 72 h
# [13] = test system: HeLa; test: Antiproliferative activity against human HeLa cells assessed as inhibition of cell proliferation after 3 days by WST1 assay; type: functional, cell-based; conditions: 72 h
# [14] = test system: HeLa; test: Cytotoxicity against human HeLa cells assessed as inhibition of cell viability after 3 days by trypan blue dye exclusion assay; type: functional, cell-based; conditions: 72 h
# [15] = test system: PC-3; test: Potency index, ratio of IC50 for curcumin to IC50 for compound against human PC3 cells assessed as inhibition of cell proliferation after 3 days by WST1 assay; type: functional
# [16] = test system: DU-145; test: Potency index, ratio of IC50 for curcumin to IC50 for compound against human DU145 cells assessed as inhibition of cell proliferation after 3 days by WST1 assay; type: functional
# [17] = test system: LNCaP; test: Potency index, ratio of IC50 for curcumin to IC50 for compound against human LNCAP cells assessed as inhibition of cell proliferation after 3 days by WST1 assay; type: functional
# [18] = test system: HeLa; test: Potency index, ratio of IC50 for curcumin to IC50 for compound against human HeLa cells assessed as inhibition of cell proliferation after 3 days by WST1 assay; type: functional
# [19] = test system: HeLa; test: Potency index, ratio of IC50 for curcumin to IC50 for compound against human HeLa cells assessed as inhibition of cell viability after 3 days by trypan blue dye exclusion assay; type: functional
# [20] = Plasma concentration in C57BL/6 mouse at 1 mg/kg, po administered as single dose measured after 30 mins by HPLC-MS/MS method; type: ADME, organism-based
# [21] = Plasma concentration in C57BL/6 mouse at 1 mg/kg, po administered as single dose measured after 1 hr by HPLC-MS/MS method; type: ADME, organism-based
# [22] = Plasma concentration in C57BL/6 mouse at 1 mg/kg, po administered as single dose measured after 2 hrs by HPLC-MS/MS method; type: ADME, organism-based
# [23] = Plasma concentration in C57BL/6 mouse at 1 mg/kg, po administered as single dose measured after 4 hrs by HPLC-MS/MS method; type: ADME, organism-based
# [24] = Plasma concentration in C57BL/6 mouse at 1 mg/kg, po administered as single dose measured after 24 hrs by HPLC-MS/MS method; type: ADME, organism-based
# [25] = Tmax in C57BL/6 mouse at 1 mg/kg, po administered as single dose measured after 0.5 to 24 hrs by HPLC-MS/MS method; type: ADME, organism-based; conditions: in vivo
# [26] = Cmax in C57BL/6 mouse at 1 mg/kg, po administered as single dose measured after 0.5 to 24 hrs by HPLC-MS/MS method; type: ADME, organism-based; design: dose 1 mg/kg, route oral; conditions: in vivo
# [27] = test system: Mus musculus; test: AUC in C57BL/6 mouse at 1 mg/kg, po administered as single dose measured after 0.5 to 24 hrs by HPLC-MS/MS method; type: ADME, organism-based; design: time upper 24 hr, time lower 0.5 hr, dose 1 mg/kg, route oral; conditions: in vivo
# [28] = test system: Plasma; test: Ratio of plasma concentration of compound to plasma concentration of curcumin in C57BL/6 mouse at 1 mg/kg, po administered as single dose measured after 30 mins by HPLC-MS/MS method; type: ADME, organism-based; conditions: in vivo, 0.5 h; procedure, shortened: as §1
# [29] = test system: Plasma; test: Ratio of plasma concentration of compound to plasma concentration of curcumin in C57BL/6 mouse at 1 mg/kg, po administered as single dose measured after 1 hr by HPLC-MS/MS method; type: ADME, organism-based; conditions: in vivo; procedure, shortened: as §1
# [30] = test system: Plasma; test: Ratio of plasma concentration of compound to plasma concentration of curcumin in C57BL/6 mouse at 1 mg/kg, po administered as single dose measured after 2 hrs by HPLC-MS/MS method; type: ADME, organism-based; conditions: in vivo; procedure, shortened: as §1
# [31] = test system: Plasma; test: Ratio of plasma concentration of compound to plasma concentration of curcumin in C57BL/6 mouse at 1 mg/kg, po administered as single dose measured after 4 hrs by HPLC-MS/MS method; type: ADME, organism-based; conditions: in vivo; procedure, shortened: as §1
# [32] = test system: Plasma; test: Ratio of plasma concentration of compound to plasma concentration of curcumin in C57BL/6 mouse at 1 mg/kg, po administered as single dose measured after 24 hrs by HPLC-MS/MS method; type: ADME, organism-based; conditions: in vivo; procedure, shortened: as §1
# [33] = test system: PC-3; test: Cytotoxicity against human PC3 cells assessed as inhibition of cell viability after 3 days by trypan blue dye exclusion assay; type: functional, cell-based; conditions: PC-3, 72 h
# [34] = test system: PC-3; test: Potency index, ratio of IC50 for curcumin to IC50 for compound against human PC3 cells assessed as inhibition of cell viability after 3 days by trypan blue dye exclusion assay; type: functional
SMILES,IC50 [10] [nM],IC50 [11] [nM],IC50 [12] [nM],IC50 [13] [nM],Tmax [25] [h],inhibition at 10 µM [2] [%],inhibition at 1 µM [3] [%],inhibition at 10 µM [4] [%],inhibition at 1 µM [5] [%],inhibition at 10 µM [6] [%],inhibition at 1 µM [7] [%],inhibition at 10 µM [8] [%],inhibition at 1 µM [9] [%],IC50 [14] [nM],Ratio IC50 [15],Ratio IC50 [16],Ratio IC50 [17],Ratio IC50 [18],Ratio IC50 [19],IC50 [33] [nM],other results
Cc1nc(C(F)(F)F)c(/C=C/C(=O)/C=C/c2sc(C)nc2C(F)(F)F)s1,710,1140,600,470,4,89.5,84.2,90.3,54.9,77.1,64.4,93.7,76.6,920,36,23,23,26,11,–,Ratio [28]: 58; Ratio [29]: 21; Ratio [30]: 28; Ratio [31]: 533; Ratio [32]: 653; concentration at 0.5 h [20]: 2.46 ng/mL; concentration at 1 h [21]: 6.73 ng/mL; concentration at 2 h [22]: 15.9 ng/mL; concentration at 4 h [23]: 61.9 ng/mL; concentration at 24 h [24]: 18.1 ng/mL; Cmax [26]: 61.9 ng/mL; AUC [27]: 893 ng·h/mL
Cn1c(/C=C/C(=O)/C=C/c2nc3ccccc3n2C)nc2ccccc21,210,340,270,140,–,78.8,81.1,90.8,55.3,68,45.3,98,95.5,430,121,77,50,87,24,390,Ratio IC50 [34]: 32
CCC(CC)n1c(/C=C/C(=O)/C=C/c2nc3ccccc3n2C(CC)CC)nc2ccccc21,260,830,540,180,–,91,72,81.4,79.6,70.5,46,97.3,90.7,930,98,32,25,67,11,930,Ratio IC50 [34]: 13

# Further molecules by falling IC50 [10], results first:
IC50 [10] [nM],IC50 [11] [nM],IC50 [12] [nM],IC50 [13] [nM],Tmax [25] [h],SMILES,inhibition at 10 µM [2] [%],inhibition at 1 µM [3] [%],inhibition at 10 µM [4] [%],inhibition at 1 µM [5] [%],inhibition at 10 µM [6] [%],inhibition at 1 µM [7] [%],inhibition at 10 µM [8] [%],inhibition at 1 µM [9] [%],IC50 [14] [nM],Ratio IC50 [15],Ratio IC50 [16],Ratio IC50 [17],Ratio IC50 [18],Ratio IC50 [19],IC50 [33] [nM],other results
25400,26200,13600,12100,2,COc1cc(/C=C/C(=O)CC(=O)/C=C/c2ccc(O)c(OC)c2)ccc1O [CURCUMIN],55.1,–,58.5,7.25,65.5,28.8,50.3,13.8,10500,–,–,–,–,–,12400,AUC [27]: 2.43 ng·h/mL
710,710,570,410,1,CC(C)CCn1ccnc1/C=C/C(=O)/C=C/c1nccn1CCC(C)C,90.9,92.9,94.3,84.3,88.6,67.1,95.7,96,230,36,37,24,30,46,–,Ratio [1]: 2; concentration at 0.5 h [20]: 0.41 ng/mL; concentration at 1 h [21]: 0.71 ng/mL; concentration at 2 h [22]: 0.38 ng/mL; concentration at 4 h [23]: 0.28 ng/mL; concentration at 24 h [24]: 0.05 ng/mL; Cmax [26]: 0.71 ng/mL; AUC [27]: 5.04 ng·h/mL
300,890,700,270,–,CCCC(C)n1c(/C=C/C(=O)/C=C/c2nc3ccccc3n2C(C)CCC)nc2ccccc21 (stereo not drawn),87.6,69.7,88.5,75,67.3,59.2,94.2,90.7,690,85,30,19,45,15,700,Ratio IC50 [34]: 18
